From ChEMBL document CHEMBL1147480, “Synthesis, absolute stereochemistry and molecular design of the new antifungal and antibacterial antibiotic produced by Streptomyces sp.201” (2004)
≈ marks a conversion by molar mass, not a printed value.

What was measured:
Format in all cases: functional
[1] = test system: Proteus vulgaris; assay: Minimum inhibitory concentration required for antibacterial activity against Proteus vulgaris
Method in brief: (§1)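 Broth tube dilution in nutrient broth (5 mL final volume). The compound was diluted in phosphate buffer pH 7.4 and culture broth to final concentrations of 1–600 µg/mL. Inoculum was adjusted to 3×10^5 CFU/mL in Ringer's solution, then incubated at 35 °C for 24 h. Tubes without visible growth were subcultured (10 µL) onto agar plates at 35 °C and checked microscopically for growth.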

[2] = test system: Thanatephorus cucumeris; assay: Minimum fungicidal concentration required against Rhizoctonia solani
Method in brief: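 Tube assay in molten M2 agar (g/L: yeast extract 5.00, NaCl 10.00, KH2PO4 0.10, MgSO4·7H2O 0.05, dextrose 10.00, agar 15.0, pH 7.1). Stock in sulfoxide solvent, diluted in phosphate buffer pH 7.4 and culture broth; final 1–600 µg/mL. Spore suspension in Ringer's solution, 3×10^5 CFU/mL; 35 °C, 48 h. MFC = lowest concentration killing 95% of inoculum.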

[3] = test system: Mycobacterium tuberculosis; assay: Minimum inhibitory concentration required for antibacterial activity against Mycobacterium tuberculosis
Method in brief: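 Tube dilution in M-33 broth (yeast extract, tryptone, glucose, pH 7.0; 5 mL final volume). Test agent was diluted in phosphate buffer pH 7.4 and broth to a final 1–600 µg/mL. Inoculum was 3×10^5 CFU/mL prepared in Ringer's solution, incubated at 35 °C for 120 h. Clear tubes were subcultured (10 µL) on agar at 35 °C and examined under a microscope for growth.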

[4] = test system: Bacillus subtilis; assay: Minimum inhibitory concentration required for antibacterial activity against Bacillus subtilis; method in brief: as §1
[5] = test system: Escherichia coli; assay: Minimum inhibitory concentration required for antibacterial activity against Escherichia coli
Method in brief: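 Broth tube dilution in nutrient broth; stock in sulfoxide solvent, diluted in phosphate buffer pH 7.4 and culture broth to final 1–600 µg/mL. Inoculum in Ringer's solution, 3×10^5 CFU/mL; 35 °C for 24 h. Tubes without visible growth subcultured (10 µL) onto agar plates at 35 °C, growth checked by microscope.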

SMILES | MIC [1] [µg/mL] | MFC [2] [µg/mL] | MIC [3] [µg/mL] | MIC [4] [µg/mL] | MIC [5] [µg/mL]
CCCCCCOC(=O)c1ccncc1 [ISONICOTINIC ACID HEXYL ESTER] | 36 (≈ 174 µM) | 44 (≈ 212 µM) | 24 (≈ 116 µM) | 50 (≈ 241 µM) | 35 (≈ 169 µM)
CCCCCCCOC(=O)c1ccncc1 [ISONICOTINIC ACID HEPTYL ESTER] | 16 (≈ 72.3 µM) | 15 (≈ 67.8 µM) | 16 (≈ 72.3 µM) | 24 (≈ 108 µM) | 16 (≈ 72.3 µM)
CCCCC[C@@H](C)COC(=O)c1ccncc1 [ISONICOTINIC ACID 2-METHYL-HEPTYL ESTER] | 6 (≈ 25.5 µM) | 24 (≈ 102 µM) | 10 (≈ 42.5 µM) | 16 (≈ 68 µM) | 30 (≈ 127 µM)
CCCCCOC(=O)c1ccncc1 [ISONICOTINIC ACID PENTYL ESTER] | 14 (≈ 72.4 µM) | 14 (≈ 72.4 µM) | 10 (≈ 51.7 µM) | 20 (≈ 103 µM) | 20 (≈ 103 µM)
CCCCCCCCCCCCCCCCCCOC(=O)c1ccncc1 [ISONICOTINIC ACID OCTADECYL ESTER] | 500 (≈ 1330 µM) | 600 (≈ 1600 µM) | 320 (≈ 852 µM) | 600 (≈ 1600 µM) | 56 (≈ 149 µM)
CCCCCCCCOC(=O)c1ccncc1 [ISONICOTINIC ACID OCTYL ESTER] | 6 (≈ 25.5 µM) | 18 (≈ 76.5 µM) | 8 (≈ 34 µM) | 16 (≈ 68 µM) | 12 (≈ 51 µM)
CCCCC[C@H](C)COC(=O)c1ccncc1 [(S)-2-METHYLHEPTYL ISONICOTINATE] | 14 (≈ 59.5 µM) | 32 (≈ 136 µM) | 14 (≈ 59.5 µM) | 20 (≈ 85 µM) | 40 (≈ 170 µM)
CCCCOC(=O)c1ccncc1 [ISONICOTINIC ACID BUTYL ESTER] | 500 (≈ 2790 µM) | 600 (≈ 3350 µM) | 280 (≈ 1560 µM) | 600 (≈ 3350 µM) | 500 (≈ 2790 µM)
